Assay results taken from ChEMBL document CHEMBL1144181, “Achiral oligoamines as versatile tool for the development of aspartic protease inhibitors” (Bioorg Med Chem, 2008).
One block for each molecule: values may come before it.

Tests used:
[1] = molecular target: T1, Renin (Homo sapiens, UniProt P00797); test: Inhibition of recombinant renin by fluorescence technique
T1 sequence (P00797 whole entry): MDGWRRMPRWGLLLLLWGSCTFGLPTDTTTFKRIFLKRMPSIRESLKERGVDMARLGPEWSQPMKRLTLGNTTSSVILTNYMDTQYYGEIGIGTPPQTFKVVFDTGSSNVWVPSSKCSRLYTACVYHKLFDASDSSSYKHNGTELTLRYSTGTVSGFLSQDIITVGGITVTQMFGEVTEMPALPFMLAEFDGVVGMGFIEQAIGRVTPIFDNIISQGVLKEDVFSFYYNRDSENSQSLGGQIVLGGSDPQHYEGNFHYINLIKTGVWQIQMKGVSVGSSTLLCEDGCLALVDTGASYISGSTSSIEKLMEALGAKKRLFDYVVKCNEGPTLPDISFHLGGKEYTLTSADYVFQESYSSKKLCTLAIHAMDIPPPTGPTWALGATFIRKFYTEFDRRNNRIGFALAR

[2] = Inhibition of pig pepsin by fluorescence technique; design: species or system Sus scrofa
[3] = Inhibition of Plasmodium recombinant plasmepsin-2 expressed in Escherichia coli by fluorescence technique
Method in brief: (§1)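 The recombinant enzyme was expressed in E. coli and purified. It was assayed at room temperature in 100 mM NaAc, pH 4.5, with 1 mg/mL BSA and 4% final DMSO. The substrate was Abz-Thr-Ile-Nle-(p-NO2-Phe)-Gln-Arg-NH2, read by fluorescence increase (ex 337, em 410 nm). IC50 came from nonlinear regression of vi/v0 versus inhibitor concentration, and Ki = IC50/[1+(S/Km)].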

[4] = molecular target: Beta-secretase 1 (Homo sapiens, UniProt P56817); test: Inhibition of recombinant beta secretase 1 by fluorescence technique
Chain of Beta-secretase 1 (P56817 whole entry): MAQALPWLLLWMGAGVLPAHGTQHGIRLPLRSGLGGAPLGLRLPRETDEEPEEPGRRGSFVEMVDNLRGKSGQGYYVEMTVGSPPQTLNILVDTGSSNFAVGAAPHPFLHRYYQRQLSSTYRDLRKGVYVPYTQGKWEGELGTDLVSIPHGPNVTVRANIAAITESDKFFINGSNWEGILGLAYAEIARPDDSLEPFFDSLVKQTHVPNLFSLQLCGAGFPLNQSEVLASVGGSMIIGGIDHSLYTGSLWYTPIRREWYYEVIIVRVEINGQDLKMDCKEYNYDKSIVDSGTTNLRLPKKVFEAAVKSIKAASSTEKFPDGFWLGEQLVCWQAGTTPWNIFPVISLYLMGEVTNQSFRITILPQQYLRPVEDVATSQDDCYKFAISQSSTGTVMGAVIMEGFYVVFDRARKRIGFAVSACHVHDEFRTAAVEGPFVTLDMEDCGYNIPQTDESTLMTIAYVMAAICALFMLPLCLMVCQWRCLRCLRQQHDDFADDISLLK

[5] = Inhibition of Plasmodium recombinant plasmepsin-4 expressed in Escherichia coli by fluorescence technique; method in brief: as §1
[6] = molecular target: Protease (Human immunodeficiency virus 1, UniProt Q9YQ12); test: Inhibition of recombinant HIV1 protease expressed in Escherichia coli by fluorescence technique
Chain of Protease (Q9YQ12 whole entry): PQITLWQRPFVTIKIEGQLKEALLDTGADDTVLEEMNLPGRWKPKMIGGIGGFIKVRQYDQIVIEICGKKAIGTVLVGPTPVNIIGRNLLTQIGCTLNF

SMILES: Nc1ccc(S(=O)(=O)N(CCNCCN(Cc2ccccc2)S(=O)(=O)c2ccc(N)cc2)Cc2ccccc2)cc1
IC50 [1]: > 250 µM | Ki [2]: 3.9 µM | Ki [3]: 4.2 µM | IC50 [4]: > 250 µM | Ki [5]: 7.5 µM

SMILES: Nc1ccc(S(=O)(=O)N(CCCNCCCN(Cc2ccccc2)S(=O)(=O)c2ccc(N)cc2)Cc2ccccc2)cc1
IC50 [1]: > 250 µM | Ki [2]: 4 µM | Ki [3]: 2.8 µM | Ki [4]: 64 µM | Ki [5]: 20 µM | IC50 [6]: > 250 µM

SMILES: O=C(Cc1ccccc1)N(CCNCCN(Cc1ccccc1)C(=O)Cc1ccccc1)Cc1ccccc1
Ki [1]: 5.7 µM | IC50 [2]: > 250 µM | Ki [3]: 91 µM | IC50 [4]: > 250 µM | Ki [5]: 98 µM | IC50 [6]: > 250 µM

SMILES: Nc1ccc(S(=O)(=O)N(CCCNCCN(Cc2ccccc2)S(=O)(=O)c2ccc(N)cc2)Cc2ccccc2)cc1
IC50 [1]: > 250 µM | IC50 [2]: > 250 µM | Ki [3]: 22 µM | IC50 [4]: > 250 µM | Ki [5]: 7.5 µM | IC50 [6]: > 250 µM

SMILES: O=S(=O)(c1ccccc1)N(CCCNCCN(Cc1ccccc1)S(=O)(=O)c1ccccc1)Cc1ccccc1
IC50 [1]: > 250 µM | Ki [2]: 15 µM | Ki [3]: 18 µM | IC50 [4]: > 250 µM | Ki [5]: 17 µM | Ki [6]: 14 µM

SMILES: O=S(=O)(c1ccccc1)N(CCNCCN(Cc1ccccc1)S(=O)(=O)c1ccccc1)Cc1ccccc1
IC50 [1]: > 250 µM | Ki [2]: 5.7 µM | Ki [3]: 7 µM | IC50 [4]: > 250 µM | Ki [5]: 36 µM | Ki [6]: 3.8 µM

SMILES: CC(C)CN(CCNCCN(CC(C)C)S(=O)(=O)c1ccc(N)cc1)S(=O)(=O)c1ccc(N)cc1
IC50 [1]: > 250 µM | Ki [2]: 4.8 µM | Ki [3]: 6.8 µM | IC50 [4]: > 250 µM | Ki [5]: 56 µM

SMILES: O=C(Cc1ccccc1)N(CCCNCCN(Cc1ccccc1)C(=O)Cc1ccccc1)Cc1ccccc1
IC50 [1]: > 250 µM | IC50 [2]: > 250 µM | Ki [3]: 63 µM | IC50 [4]: > 250 µM | Ki [5]: 56 µM | IC50 [6]: > 250 µM

SMILES: O=C(Cc1ccccc1)N(CCCNCCCN(Cc1ccccc1)C(=O)Cc1ccccc1)Cc1ccccc1
Ki [1]: 16 µM | IC50 [2]: > 250 µM | Ki [3]: 120 µM | IC50 [4]: > 250 µM | Ki [5]: 170 µM | IC50 [6]: > 250 µM

SMILES: O=S(=O)(c1ccccc1)N(CCCNCCCN(Cc1ccccc1)S(=O)(=O)c1ccccc1)Cc1ccccc1
IC50 [1]: > 250 µM | IC50 [2]: > 250 µM | Ki [3]: 21 µM | Ki [4]: 150 µM | Ki [5]: 42 µM | IC50 [6]: > 250 µM

SMILES: CC(C)CN(CCNCCN(CC(C)C)S(=O)(=O)c1ccccc1)S(=O)(=O)c1ccccc1
IC50 [1]: > 250 µM | Ki [2]: 4.5 µM | Ki [3]: 23 µM | IC50 [4]: > 250 µM | Ki [5]: 87 µM | Ki [6]: 10 µM

Ki [6]: 0.9 µM
SMILES: CC(C)CN(C[C@@H](O)[C@H](Cc1ccccc1)NC(=O)O[C@H]1CCOC1)S(=O)(=O)c1ccc(N)cc1
